Our source for the Activity and Ratio values is ChEMBL document CHEMBL1671862, “Impact of nucleoside reverse transcriptase inhibitors on mitochondrial DNA and RNA in human skeletal muscle cells” (Antimicrob Agents Chemother, 2008).

Assay type in all cases: tissue-based, Muscle tissue
Series [1] in a line: Cytotoxicity against human skeletal muscle Myotube assessed as change in POLG mitochondrial RNA level on day 5 by RT-PCR relative to untreated control. Put shortly:
(§1)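 Myoblasts at 70-80% confluence were differentiated into myotubes for 72 h in alpha-MEM with 10% FCS and penicillin/streptomycin. They were then treated with NRTIs at plasma Cmax levels (ddI 11.8, d4T 3.6, AZT 7.1, 3TC 8.3, ABV 3.0 μmol) for 5 days at 37°C, 5% CO2, with medium renewed every 2 days. mtDNA:nDNA, or RNA:G6PDH copies by real-time PCR, is expressed relative to untreated cells. Five repeats.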

Series [2] can be described thus: Cytotoxicity against human skeletal muscle Myoblast assessed as change in POLG mitochondrial RNA level on day 5 by RT-PCR relative to untreated control. Summed up: (§2)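 Proliferating human skeletal muscle myoblasts were treated from 20-30% confluence in growth medium, with NRTIs dissolved in sterile water. Doses were plasma Cmax levels (ddI 11.8, d4T 3.6, AZT 7.1, 3TC 8.3, ABV 3.0 μmol), given singly or as combinations. Controls got medium only, and medium was renewed every 2 days at 37°C, 5% CO2. Real-time RT-PCR copies were normalized to G6PDH and expressed relative to untreated cells. Five repeats.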

A short description of series [3]: Cytotoxicity against human skeletal muscle Myoblast assessed as increase in mitochondrial DNA on day 2 by RT-PCR relative to untreated control. Put shortly:
(§3)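 Myoblasts were treated from 20-30% confluence with NRTIs at plasma Cmax levels (ddI 11.8, d4T 3.6, AZT 7.1, 3TC 8.3, ABV 3.0 μmol), singly or combined. Medium was changed every 2 days at 37°C, 5% CO2, and cells were harvested on day 2 or 5. mtDNA and nDNA were measured by LightCycler real-time PCR in duplicate. The mtDNA:nDNA ratio is expressed relative to untreated cells. Five repeats.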

Series [4] in a line: Cytotoxicity against human skeletal muscle Myoblast assessed as change in MTCYB mitochondrial RNA level on day 2 by RT-PCR relative to untreated control. Put shortly:
as §2

Series [5] is described as follows: Cytotoxicity against human skeletal muscle Myotube at 100 uL on day 5 by WST-1 assay. Summed up: (§4)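 After 5 days of NRTI treatment at Cmax levels, 100 μl WST-1 reagent was added per well and incubated 1 h at 37°C, 5% CO2. Supernatant absorbance was read at 450 nm in duplicate. Results are the ratio of treated to untreated wells, run in triplicate.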
Series [6] can be described thus: Cytotoxicity against human skeletal muscle Myoblast assessed as change in Tfam mitochondrial RNA level on day 2 by RT-PCR relative to untreated control. Summed up:
as §2

A short description of series [7]: Cytotoxicity against human skeletal muscle Myoblast assessed as change in POLG mitochondrial RNA level on day 2 by RT-PCR relative to untreated control. Put shortly:
as §2

Series [8] can be described thus: Cytotoxicity against human skeletal muscle Myoblast assessed as change in MTCO3 mitochondrial RNA level on day 2 by RT-PCR relative to untreated control. Summed up:
as §2

Series [9] in a line: Cytotoxicity against human skeletal muscle Myoblast assessed as increase in mitochondrial DNA on day 5 by RT-PCR relative to untreated control. Summed up:
as §3

Series [10] can be described thus: Cytotoxicity against human skeletal muscle Myotube assessed as change in Tfam mitochondrial RNA level on day 5 by RT-PCR relative to untreated control. Summed up:
as §1

Series [11] in a line: Cytotoxicity against human skeletal muscle Myoblast assessed as change in Tfam mitochondrial RNA level on day 5 by RT-PCR relative to untreated control. Summed up: as §2
Series [12] in a line: Cytotoxicity against human skeletal muscle Myoblast at 100 uL on day 5 by WST-1 assay. Summed up: as §4
Background: Tetrazolium dyes change colour on reduction, which living cells bring about.

Series [13] is described as follows: Cytotoxicity against human skeletal muscle Myoblast assessed as decrease in MTCYB mitochondrial RNA level on day 5 by RT-PCR relative to untreated control. Summed up:
as §2

Series [14] in a line: Cytotoxicity against human skeletal muscle Myotube assessed as decrease in MTCYB mitochondrial RNA level on day 5 by RT-PCR relative to untreated control. Summed up: as §1
Series [15] is described as follows: Cytotoxicity against human skeletal muscle Myoblast assessed as decrease in mitochondrial DNA on day 2 by RT-PCR relative to untreated control. Put shortly: as §3
The nature of series [16]: Cytotoxicity against human skeletal muscle Myoblast assessed as decrease in mitochondrial DNA on day 5 by RT-PCR relative to untreated control. Put shortly:
as §3

Series [17] in a line: Cytotoxicity against human skeletal muscle Myotube assessed as decrease in mitochondrial DNA on day 5 by RT-PCR relative to untreated control. Summed up: as §1
Series [18] is described as follows: Cytotoxicity against human skeletal muscle Myotube assessed as decrease in MTCO3 mitochondrial RNA level on day 5 by RT-PCR relative to untreated control. Summed up:
as §1

Molecules are shown by their SMILES.

Take `Nc1nc(NC2CC2)c2ncn([C@H]3C=C[C@@H](CO)C3)c2n1.Nc1nc(NC2CC2)c2ncn([C@H]3C=C[C@@H](CO)C3)c2n1.O=S(=O)(O)O` [ABACAVIR SULFATE]: the Activity entry in [1], in [2], in series [4], in [5], in [6] and in [7] was “Non-toxic” each time. Moreover, the Activity entry in series [8], in [10], in series [11] and in series [12] was “Non-toxic” each time. For the same compound, the Ratio was determined as 1.19 in series [3] and 1.07 in [9].

Regarding `O=c1[nH]cnc2c1ncn2[C@H]1CC[C@@H](CO)O1` [DIDANOSINE], the Activity entry in [1], in series [2], in series [4], in [5], in series [6] and in series [7] was “Non-toxic” in each case. Besides, the Activity entry in series [8], in [10], in [11] and in [12] was “Non-toxic” throughout. For the same compound, the Ratio in [13] came out at 0.51; in series [14], 0.66; in series [15], 0.51; in [16] it was 0.22; in series [17], 0.5.

For the compound `Nc1ccn([C@@H]2CS[C@H](CO)O2)c(=O)n1` [LAMIVUDINE], the Activity result in [1], in series [2], in series [4], in series [5], in [6] and in [7] was “Non-toxic” each time. Further, the Activity entry in [8], in series [10], in series [11] and in series [12] was “Non-toxic” throughout. Moreover, the Ratio is reported as 1.16 in series [3] and 0.94 in series [9].

Regarding `Cc1cn([C@H]2C=C[C@@H](CO)O2)c(=O)[nH]c1=O` [STAVUDINE], the Activity result in [1], in series [2], in series [4], in [5], in [6] and in series [7] was “Non-toxic” each time. Further, the Activity result in series [8], in series [10], in series [11] and in series [12] was “Non-toxic” throughout. Moreover, the Ratio stood at 1.2 in [3], 0.69 in [18] and 0.98 in series [9].

For the compound `Cc1cn([C@H]2C[C@H](N=[N+]=[N-])[C@@H](CO)O2)c(=O)[nH]c1=O` [ZIDOVUDINE], the Activity result in [1], in series [2], in series [4], in series [5], in [6] and in series [7] was “Non-toxic” each time. The Activity entry in [8], in [10], in series [11] and in [12] was “Non-toxic” throughout. For the same compound, the Ratio in series [3] was determined as 1.45; in [9] it was 1.14.
